Among the data in ChEMBL document CHEMBL4513216, “Probing the Open Global Health Chemical Diversity Library for Multistage-Active Starting Points for Next-Generation Antimalarials” (ACS Infect Dis, 2020) are cytotoxicity values, retold here.

This data set in a line: Toxicity liver stage against HepG2, at 10uM. The data set is classed as cell-based. Also on record: test concentration 10 uM, cell line HepG2-A16-CD81EGFP. The following applies: human, HepG2-A16-CD81EGFP cells; read-out: INHIBITION
Put shortly: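 Uninfected HepG2-A16-CD81EGFP cells, 3 × 10^3 per well, 1536-well, plated on prespotted compound at 10 μM final, parasite-free screening media added to match infected plates; puromycin 10 μM positive, DMSO 0.5% negative; run in parallel with 48 h PbLuc assay at 37 °C, 5% CO2; viability by CellTiter-Glo luminescence, normalized to controls.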

Turning to `CC(C(=O)N1CCN(Cc2ccc3c(c2)OCO3)CC1)n1ccnc1` (centres undefined), the cytotoxicity at 10 µM is -9.57%.

Consider `O=C(CCn1ccc2ccccc21)N1CCC(Nc2cccnn2)CC1`, for which the cytotoxicity at 10 µM came to 3.79%. Turning to `Cc1ccc(N2CCO[C@H]3CN(Cc4ccoc4)C[C@H]32)nn1`, the cytotoxicity at 10 µM is -70.7%. For the compound `Cn1ccc(C(=O)NCCOc2ccc3c(c2)OCO3)cc1=O`, the cytotoxicity at 10 µM was found to be 5.97%.

For the compound `CCc1cnc(N2CCN(Cc3ccon3)CC2)s1`, the cytotoxicity at 10 µM is 1.16%.

Turning to `CCC(NC(=O)c1cccc(N2CCCC2=O)c1)c1ccc(OC)cc1` (centres undefined), the cytotoxicity at 10 µM was -62.3%. The result for `CNC(=O)[C@@H]1[C@@H](c2ccccc2)CN2CCN(Cc3cccs3)C[C@H]12` reads 11%. Take `COc1ccc2nc(C3CC3)cc(C(=O)NCCc3nnc[nH]3)c2c1`: the cytotoxicity at 10 µM amounted to 0.867%.

Take `O=C(O)[C@]12CCCN(Cc3ccccn3)[C@@H]1CCN(c1cnccn1)C2`: the cytotoxicity at 10 µM was 2.12%. Next, `Cc1cc(N2CCN(C(=O)c3cn(C)c4ccccc34)CC2)nc(C)n1`: -1.96%; `C=C(C)CN(CC)Cc1nc(C(C)(C)C)no1`: -4.57%; `NC(c1ccc(Cl)cc1)c1cccs1` (centres undefined): -17.1%.

Turning to `CC(C)CNC(=O)c1[nH]nc(C2CC2)c1Br`, the cytotoxicity at 10 µM stood at 2.71%. The result for `N#Cc1ccc(C(=O)O)nc1C=Cc1cccc(Br)c1` reads 5.09%; that for `CC(=O)NC1CCCN(Cc2ccc(OCc3ccccn3)cc2)C1` (centres undefined), 1.41%. Consider `Cc1n[nH]c(C)c1CCC(=O)N1CCC(O)(CN2CCN(C)CC2)C1` (centres undefined), for which the cytotoxicity at 10 µM was -6.13%. Regarding `COCCC(=O)N1CC[C@@H](N2CCOCC2)[C@@H]1Cc1ccccc1`, the cytotoxicity at 10 µM was -70.4%. Next, `NC(=O)C1CCN(C(=O)c2cc(S(=O)(=O)N3CCCC3)cs2)CC1`: -43.9%; `Cc1ncc(CN(C)CC2CCCN2c2cccnn2)s1` (centres undefined): 4.19%.

Turning to `Cn1cccc1C(O)CNC(=O)c1ccc(F)c(F)c1` (centres undefined), the cytotoxicity at 10 µM was -1.29%.

As to `CCn1cc(S(=O)(=O)NC2(CN3CCOCC3)CCCCC2)c(C)n1`, the cytotoxicity at 10 µM was 1.88%. Regarding `Cc1ccc(S(=O)(=O)N2CCN(CCC#N)CC2)s1`, the cytotoxicity at 10 µM was -10.8%. Next, `CCS(=O)(=O)N1CC(c2nc(-c3ccsc3)no2)C1`: -8.25%; `COCC(=O)N1CC[C@]2(O)CCN(Cc3ccsc3)C[C@@H]2C1`: 0.196%; `CC(C)N1CCO[C@H]2CN(S(=O)(=O)c3ccc(C#N)cc3)C[C@H]21`: 7.55%. Next, `CNC(=O)[C@@]12CCO[C@@H]1CCN(Cc1ccc3c(c1)OCO3)C2`: 1.75%; `CC(=O)N1CCC(N2CC(Cc3nccc4ccn(C)c34)C2)CC1`: 17.7%; `CC(C)N(C)[C@@H]1CCN(S(C)(=O)=O)[C@H]1Cc1ccccc1`: 5.7%. For the compound `CC(=O)N1CCCN(C(=O)NC(C)c2csc3ccccc23)CC1` (centres undefined), the cytotoxicity at 10 µM is -4.6%. As to `CNc1cc(C)nc(C2CN(Cc3ccc(Cl)cn3)CCO2)c1` (centres undefined), the cytotoxicity at 10 µM was -26.2%. Next, `CC(=O)NCCCNC(=O)N1CCN(c2cc(F)ccc2F)CC1`: -5.14%. Take `O=C(C1CCOC1)N1CCC2(CCN(Cc3nccs3)C2)CC1` (centres undefined): the cytotoxicity at 10 µM is -74.8%. Take `O=C(NCC1CCC(c2ccnc3ncnn23)CC1)C1CC1` (centres undefined): the cytotoxicity at 10 µM came to 9.17%.

As for `Cc1cc(CN2CCC(CNC(=O)C3(c4ccccc4)CC3)C2)[nH]n1` (centres undefined), the cytotoxicity at 10 µM was -145%. Next, `COCCN1C[C@@H]2CN(Cc3ccsc3)CCC[C@]2(C(=O)O)C1`: -10.6%; `CCOc1cc(C)nc(N2CCN(C(=O)c3cc[nH]n3)CC2)n1`: -8.21%. Turning to `CS(=O)(=O)c1nccn1Cc1ccncc1`, the cytotoxicity at 10 µM stood at 14.5%. Next, `C[C@@H]1C[C@H](C(F)(F)F)n2nc(C3CCN(S(=O)(=O)N(C)C)CC3)cc2N1`: -17.9%. The result for `c1cncc(-c2noc(CNC3CCCN(c4cccnn4)C3)n2)c1` (centres undefined) reads 3.26%; that for `CCn1cc(NC(=O)NCCc2ccc3c(c2)OCCO3)cn1`, -7.72%. Regarding `Cc1cc(NCc2cc3n(n2)CCCN(S(C)(=O)=O)C3)ncn1`, the cytotoxicity at 10 µM was -14.3%. The result for `Cc1cc(N(C)CCCn2cccn2)nc(-c2cccnc2)n1` reads 16.3%; that for `CC(C)c1nc(CN(C)C2CCCN(c3cccnn3)C2)no1` (centres undefined), -9.92%; that for `CC(=O)NCC(=O)N1CCC2(CC1)NC(=O)CC2c1cnn(C)c1` (centres undefined), -0.113%.

On to `CC(C)C(NC(=O)Nc1cnn(CC(N)=O)c1)c1ccc(Cl)cc1` (centres undefined), for which the cytotoxicity at 10 µM was 7.51%. Consider `O[C@H]1CCCC[C@@H]1N1CCN(CCCc2ccc3c(c2)OCO3)CC1`, for which the cytotoxicity at 10 µM is -3.69%. The result for `Cc1cc(C)cc(NC(=O)N(CCC#N)CCCN(C)C)c1` reads -49.3%; that for `CC(C)Cn1c(=O)n(CCCn2cccn2)c2cc(C(=O)O)cnc21`, 1.18%.

For `Cc1csc([C@@H]2C[C@H]3CN(c4ncc(F)cn4)C[C@H]3O2)n1`, the cytotoxicity at 10 µM came to 6.88%. Next, `CCCC(NC(=O)c1cc(C)ccc1C)c1nnn[nH]1` (centres undefined): -9.11%. Take `O=S(=O)(NCC1COc2ccccc2C1)N1CCCCCC1` (centres undefined): the cytotoxicity at 10 µM was -0.138%. As to `Cc1cc(C)c(C(=O)N2CCc3c(ncn3CCc3ccccc3)C2)[nH]1`, the cytotoxicity at 10 µM was determined as 7.13%. For `COc1cccc(CN2C[C@@H]3COC[C@]3(COc3cccnc3)C2)c1`, the cytotoxicity at 10 µM was -64.7%.

With `C/C(=C\c1ccccc1)CN1CCCC(c2nnc3n2CCNCC3)C1` (centres undefined), the cytotoxicity at 10 µM amounted to 6.97%. The result for `CS(=O)(=O)Cc1nc(CN2CCCc3sccc3C2)cs1` reads 7.28%. For the compound `Clc1ccc2nc(N3CCC(NCCCC4CCOC4)CC3)sc2c1` (centres undefined), the cytotoxicity at 10 µM amounted to 4.1%. As to `Cc1ccc([C@@H]2CN(C(=O)c3csc(C)n3)C[C@H]2NC(=O)C2CC2)cc1`, the cytotoxicity at 10 µM was -5.99%. The result for `CC1CN(C(=O)c2nccnc2N)c2ccc(F)cc2O1` (centres undefined) reads 4.28%. Next, `CC(NC(=O)N1CCCN(Cc2cccs2)CC1)c1cccnc1` (centres undefined): -8.83%; `c1cc(CN2CCC3(CC2)COC(COCC2CC2)C3)ccn1` (centres undefined): -0.443%; `CS(=O)(=O)N1CC2(CCN(C(=O)c3ccncc3)CC2)c2ccccc21`: 2.23%.

`COc1cc(CC(=O)Nc2cccc(C(=O)N(C)C)n2)ccc1C`: the cytotoxicity at 10 µM stood at 2.25%. Consider `COCCN1CCCc2sc(C(=O)N3CCCN(C)CC3)nc21`, for which the cytotoxicity at 10 µM is 0.534%.

`Cc1nc(N2CCN(C(=O)c3cccs3)CC2)cc(-n2cccc2)n1`: the cytotoxicity at 10 µM stood at 1.01%.

As to `Cc1ccc2[nH]c([C@H]3CCN(CC4CCCCC4)C3)nc2c1`, the cytotoxicity at 10 µM was -3.45%. Next, `CCOCC1CN(C(=O)Cc2ccccn2)Cc2cn(CC)nc21` (centres undefined): 5.06%. On to `c1cc(CNCc2ccnc(N3CCOCC3)c2)c2c(c1)OCCCO2`, for which the cytotoxicity at 10 µM was 7.82%.

For the compound `CN(C)C(=O)CN1C(=O)[C@@H]2CC[C@H]1CN(Cc1ccccc1C#N)C2`, the cytotoxicity at 10 µM amounted to 1.22%.

`COCCN1CCN(C(=O)c2cc(C(C)C)on2)[C@H]2CS(=O)(=O)C[C@H]21`: the cytotoxicity at 10 µM was -12%.
